The source made the active and inactive calls. The calls are words filed in the database; no cut-off is given here.
Key:
[1] = tested on: Jurkat; assay: Cell cycle arrest in human Jurkat cells assessed as accumulation at G2/M phase at 250 nM after 24 hrs by flow cytometry; assay type: functional
In short: (§1)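 Exponentially growing Jurkat cells (5 × 105) were exposed to compound for 24 h. Cells were then fixed in ice-cold 70% ethanol, lysed with RNase A-containing buffer and stained with propidium iodide. DNA-content histograms from flow cytometry gave G1, S and G2/M fractions.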

[2] = tested on: LoVo; assay: Resistance index, Ratio of GI50 for human doxorubicin-resistant LoVo cells to GI50 for human LoVo cells; assay type: functional
In short: (§2)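 Growth inhibition by MTT after 72 h incubation. Resistant sublines: LoVoDoxo and MCF-7 MDR were kept in 0.1 µg/mL doxorubicin; CEMVbl-100 was selected against vinblastine. GI50 given as mean ± SEM of three independent experiments. Resistance index is resistant-line GI50 over parental GI50.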

[3] = tested on: LoVo; assay: Growth inhibition of human doxorubicin-resistant LoVo cells after 72 hrs by MTT assay; assay type: functional; in short: as §2
[4] = tested on: Jurkat; assay: Cell cycle arrest in human Jurkat cells assessed as accumulation at S phase at 125 nM after 24 hrs by flow cytometry; assay type: functional; in short: as §1
[5] = tested on: Jurkat; assay: Effect on mitochondrial dysfunction in human Jurkat cells assessed as decrease in 10-N-nonyl-acridine-orange fluorescence intensity after 24 hrs by flow cytometry; assay type: functional, cell-based
In short: (§3)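 Jurkat cells after 24 h exposure were resuspended in HBSS with hydroethidine (2.5 µM, ROS) or NAO (100 nM, cardiolipin oxidation) for 30 min at 37 °C. Flow cytometry used 488 nm excitation, with emission at 585 nm (HE) or 530 nm (NAO). Mean ± SEM of three experiments.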

[6] = tested on: A549; assay: Disruption of tubulin network in human A549 cells assessed as disaggregation of microtubules at 2.5 uM […]; assay type: functional, cell-based
[7] = tested on: Jurkat; assay: Cell cycle arrest in human Jurkat cells assessed as accumulation at S phase at 250 nM after 24 hrs by flow cytometry; assay type: functional; in short: as §1
[8] = tested on: Jurkat; assay: Effect on mitochondrial membrane potential depolarization in human Jurkat cells after 24 hrs by flow cytometry; assay type: functional, cell-based
In short: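 Jurkat cells after 24 h exposure were loaded with JC-1 (1 µM in HBSS) for 10 min at 37 °C, washed and analyzed by flow cytometry. The percentage of cells with low mitochondrial potential was recorded.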

[9] = tested on: Jurkat; assay: Effect on mitochondrial dysfunction in human Jurkat cells assessed as induction of ROS production after 24 hrs by flow cytometry; assay type: functional, cell-based; in short: as §3
[10] = tested on: Jurkat; assay: Cell cycle arrest in human Jurkat cells assessed as accumulation at G1 phase at 32 nM after 24 hrs by flow cytometry; assay type: functional; in short: as §1
[11] = target: DNA topoisomerase 1 (Homo sapiens) (UniProt P11387); assay: Inhibition of human topoisomerase 1-mediated relaxation of supercoiled pBR322 DNA at 200 uM by agarose gel electrophoresis
In short: (§4)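 Supercoiled pBR322 was incubated with 5 units of human topoisomerase I for 30 min at 37 °C in 50 mM Tris-HCl pH 7.8, 50 mM KCl, 10 mM MgCl2, 1 mM DTT, 1 mM EDTA, with drug 0.5–200 µM. Reactions were stopped with SDS and proteinase K, run on 1% agarose at 20 V overnight, stained with ethidium bromide, and bands quantified. Ethidium-containing gels were also run.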

[12] = tested on: LoVo; assay: Growth inhibition of human LoVo cells after 72 hrs by MTT assay; assay type: functional; in short: as §2
[13] = tested on: Jurkat; assay: Cell cycle arrest in human Jurkat cells assessed as accumulation at G2/M phase at 500 nM after 24 hrs by flow cytometry; assay type: functional; in short: as §1
[14] = tested on: Jurkat; assay: Cell cycle arrest in human Jurkat cells assessed as accumulation at G2/M phase at 32 nM after 24 hrs by flow cytometry; assay type: functional; in short: as §1
[15] = tested on: Jurkat; assay: Cell cycle arrest in human Jurkat cells assessed as accumulation at G1 phase at 500 nM after 24 hrs by flow cytometry; assay type: functional; in short: as §1
[16] = tested on: Jurkat; assay: Cell cycle arrest in human Jurkat cells assessed as accumulation at S phase at 500 nM after 24 hrs by flow cytometry; assay type: functional; in short: as §1
[17] = target: DNA topoisomerase 1 (Homo sapiens) (UniProt P11387); assay: Inhibition of human topoisomerase 1-mediated relaxation of supercoiled pBR322 DNA at 20 uM by agarose gel electrophoresis; in short: as §4
[18] = Antitumor activity against human HL60(TB) cells; assay type: functional, HL-60(TB)
In short: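 Tested by the NCI in its in vitro disease-oriented human tumor cell line screen. Each cell line gave pGI50 (−log molar concentration for 50% net growth inhibition), pTGI (−log molar concentration for total growth inhibition) and pLC50 (−log molar concentration for 50% net cell death).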

[19] = tested on: Jurkat; assay: Cell cycle arrest in human Jurkat cells assessed as accumulation at G1 phase at 125 nM after 24 hrs by flow cytometry; assay type: functional; in short: as §1
[20] = tested on: K562; assay: Antitumor activity against human K562 cells; assay type: functional
In short: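 Run by the NCI in its in vitro disease-oriented screen of about 60 human tumour cell lines. For each line it reports pGI50 (50% net growth inhibition), pTGI (total growth inhibition) and pLC50 (50% net cell death), each as –log molar concentration. Where an effect was not reached within the tested range, the highest tested concentration was used.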

[21] = tested on: Jurkat; assay: Induction of apoptosis in human Jurkat cells after 24 hrs by flow cytometry; assay type: functional, cell-based
In short: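 Jurkat cells after 24 h exposure were stained with Annexin V-FITC plus propidium iodide. Flow cytometry used 488 nm excitation, with emission filters at 525 and 585 nm.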

[22] = tested on: Jurkat; assay: Cell cycle arrest in human Jurkat cells assessed as accumulation at S phase at 32 nM after 24 hrs by flow cytometry; assay type: functional; in short: as §1
[23] = tested on: Jurkat; assay: Cell cycle arrest in human Jurkat cells at mitosis at 0.5 uM after 24 hrs; assay type: functional
In short: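 Exponentially growing Jurkat cells were exposed for 24 h, then pelleted at 400g for 5 min. Hypotonic KCl (75 mM, 4 °C) was applied for 20 min, followed by methanol–acetic acid (3:1) fixation and Giemsa staining. 400 cells per treatment were scored microscopically; mitotic index is the fraction with mitotic figures. Three independent experiments, mean ± SEM.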

Sequence of DNA topoisomerase 1 (Homo sapiens) (P11387 whole entry): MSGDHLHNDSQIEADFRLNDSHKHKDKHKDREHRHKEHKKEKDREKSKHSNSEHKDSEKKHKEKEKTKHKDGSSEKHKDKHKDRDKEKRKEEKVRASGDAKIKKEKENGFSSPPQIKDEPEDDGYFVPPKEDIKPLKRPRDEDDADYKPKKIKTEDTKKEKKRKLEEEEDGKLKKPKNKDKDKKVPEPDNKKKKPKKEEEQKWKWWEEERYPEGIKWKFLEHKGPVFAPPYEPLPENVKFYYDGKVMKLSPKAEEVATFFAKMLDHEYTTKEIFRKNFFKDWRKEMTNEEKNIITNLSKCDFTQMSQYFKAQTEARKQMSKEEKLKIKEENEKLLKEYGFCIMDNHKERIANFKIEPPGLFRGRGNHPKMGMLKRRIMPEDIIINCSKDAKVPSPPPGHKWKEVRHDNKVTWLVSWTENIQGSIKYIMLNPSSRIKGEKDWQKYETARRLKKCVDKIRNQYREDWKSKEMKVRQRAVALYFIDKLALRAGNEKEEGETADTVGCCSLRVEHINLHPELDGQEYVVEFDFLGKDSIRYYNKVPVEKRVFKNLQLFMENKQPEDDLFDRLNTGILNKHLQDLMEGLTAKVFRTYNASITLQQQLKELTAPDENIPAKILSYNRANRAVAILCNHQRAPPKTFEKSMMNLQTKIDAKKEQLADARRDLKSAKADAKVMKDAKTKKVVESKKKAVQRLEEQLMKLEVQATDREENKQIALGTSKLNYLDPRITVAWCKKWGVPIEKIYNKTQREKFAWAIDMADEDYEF

**Q.** With `COc1ccc2c(c1)[nH]c(=O)c1c3ccccc3cn21` as the compound, how does the Activity [1] read?
**A.** Its Activity is 55.2%.

**Q.** And the RatioGI50 [2]?
**A.** The RatioGI50 was 1.

**Q.** And the GI50 [3]?
**A.** The GI50 was 130 nM.

**Q.** What about the Activity [4] of the same compound?
**A.** Its Activity is 38.6%.

**Q.** What about the Activity [5] of the same compound?
**A.** The Activity was “Active”.

**Q.** And the Activity [6]?
**A.** The Activity was “Active”.

**Q.** And the Activity [7]?
**A.** Its Activity is 44.2%.

**Q.** What about the Activity [8] of the same compound?
**A.** Its Activity is “Dose-dependent effect”.

**Q.** And the Activity [9]?
**A.** Its Activity is “Active”.

**Q.** And the Activity [10]?
**A.** The Activity was 27.1%.

**Q.** What about the Activity [11] of the same compound?
**A.** Its Activity is “Active”.

**Q.** What about the GI50 [12] of the same compound?
**A.** The GI50 was 130 nM.

**Q.** And the Activity [13]?
**A.** The Activity was 50.9%.

**Q.** What about the Activity [14] of the same compound?
**A.** The Activity was 28.8%.

**Q.** What about the Activity [15] of the same compound?
**A.** The Activity was 0.1%.

**Q.** And the Activity [16]?
**A.** The Activity was 49.1%.

**Q.** What about the Activity [17] of the same compound?
**A.** The Activity was “Active”.

**Q.** And the GI50 ([18]; HL-60)?
**A.** Its GI50 is 11.5 nM.

**Q.** What about the CC50 ([18]; HL-60, read-out: Log LC50 (the source's name) (converted)) of the same compound?
**A.** Its CC50 is 3550 nM.

**Q.** What about the TGI ([18]; HL-60, read-out: pTGI (converted)) of the same compound?
**A.** The TGI was 60.3 nM.

**Q.** And the Activity [19]?
**A.** Its Activity is 2.2%.

**Q.** What about the GI50 [20] of the same compound?
**A.** Its GI50 is 8.91 nM.

**Q.** What about the CC50 ([20]; read-out: Log LC50 (the source's name) (converted)) of the same compound?
**A.** Its CC50 is 5130 nM.

**Q.** What about the TGI ([20]; read-out: pTGI (converted)) of the same compound?
**A.** The TGI was 1020 nM.

**Q.** What about the Activity [21] of the same compound?
**A.** The Activity was “Dose-dependent effect”.

**Q.** And the Activity [22]?
**A.** The Activity was 44.1%.

**Q.** What about the Activity [23] of the same compound?
**A.** Its Activity is 50%.

Source: ChEMBL document CHEMBL1144782, “Isoindolo[2,1-a]quinoxaline derivatives, novel potent antitumor agents with dual inhibition of tubulin polymerization and topoisomerase I” (2008)
